Twelve molecules from ChEMBL document CHEMBL1142971, “NO-donor COX-2 inhibitors. New nitrooxy-substituted 1,5-diarylimidazoles endowed with COX-2 inhibitory and vasodilator properties” (J Med Chem, 2007) can be followed below.

A word on the pIC50: it is the IC50 on a negative log10 scale, so that one unit is a factor of ten. Broadly, the pEC50 is the EC50 on a negative log10 scale, so that one unit is a factor of ten.

pEC50, pIC50: −log10 of the molar value.

Data set [1] concerns the target T1, Prostaglandin G/H synthase 2 (Homo sapiens, UniProt P35354).
T1 sequence (P35354 whole entry): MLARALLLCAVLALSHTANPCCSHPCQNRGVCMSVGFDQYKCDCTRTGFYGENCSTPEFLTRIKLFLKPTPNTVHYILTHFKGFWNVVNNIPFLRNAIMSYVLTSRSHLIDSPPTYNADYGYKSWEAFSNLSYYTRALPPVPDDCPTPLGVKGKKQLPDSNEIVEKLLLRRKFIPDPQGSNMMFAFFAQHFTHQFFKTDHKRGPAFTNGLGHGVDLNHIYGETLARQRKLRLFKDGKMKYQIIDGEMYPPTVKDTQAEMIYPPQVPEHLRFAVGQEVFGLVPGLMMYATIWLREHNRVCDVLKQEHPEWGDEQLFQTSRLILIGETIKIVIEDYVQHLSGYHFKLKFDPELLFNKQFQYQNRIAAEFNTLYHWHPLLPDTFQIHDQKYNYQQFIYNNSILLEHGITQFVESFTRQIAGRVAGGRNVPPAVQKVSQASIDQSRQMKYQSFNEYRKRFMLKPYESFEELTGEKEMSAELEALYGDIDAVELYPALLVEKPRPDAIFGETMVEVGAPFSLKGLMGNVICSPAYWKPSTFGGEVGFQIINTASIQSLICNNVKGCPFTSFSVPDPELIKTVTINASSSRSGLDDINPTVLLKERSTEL

Data set [2] addresses Prostaglandin G/H synthase 1 (Homo sapiens, UniProt P23219). Description: Inhibition of COX1 in human whole blood assessed as TxB2 production after 1 hr. It is filed as tissue-based.
The species entered for data set [3] is Rattus norvegicus. Description: Vasodilation of phenylephrine-induced contraction in Wistar rat aorta in the presence of ODQ. Format: functional. Summed up: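 Rat aortic strips (male Wistar, 180-200 g) were equilibrated 120 min. 1 μM ODQ (sGC inhibitor) was added to the bath 5 min before contraction with 1 μM L-phenylephrine. At plateau, cumulative vasodilator concentrations were added. Isometric relaxation was recorded and given as EC50 ± SE (μM).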

Data set [4] can be described thus: Stability in human whole blood at 100 uM after 24 hrs. Format: ADME, tissue-based. As to conditions: read-out: Stability. An outline of the steps: (§1)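 Compound incubated at 37 ± 0.5 °C in human serum or human whole blood. Aliquots taken at set times were diluted 1:2 with acetonitrile containing 0.1% TFA to deproteinize, then sonicated, vortexed, centrifuged 15 min at 2150 × g and filtered.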

A short description of data set [5]: Stability in human serum at 100 uM after 24 hrs. As to conditions: read-out: Stability. Format: ADME, cell-free. An outline of the steps: as §1
The species named for data set [6] is Rattus norvegicus. The experiment in a line: Vasodilation of phenylephrine-induced contraction in Wistar rat aorta. It is filed as functional. An outline of the steps:
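Thoracic aortic strips from male Wistar rats (180-200 g) were equilibrated 120 min and precontracted with 1 μM L-phenylephrine. At plateau, cumulative concentrations of vasodilator were added, with DMSO as vehicle. Relaxation was recorded isometrically and reported as EC50 ± SE (μM).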

The species named for data set [7] is Rattus norvegicus. The experiment in a line: Vasodilation of phenylephrine-induced contraction in Wistar rat aorta in the presence of HbO2. Format: functional.

Chain of Prostaglandin G/H synthase 1 (P23219 whole entry): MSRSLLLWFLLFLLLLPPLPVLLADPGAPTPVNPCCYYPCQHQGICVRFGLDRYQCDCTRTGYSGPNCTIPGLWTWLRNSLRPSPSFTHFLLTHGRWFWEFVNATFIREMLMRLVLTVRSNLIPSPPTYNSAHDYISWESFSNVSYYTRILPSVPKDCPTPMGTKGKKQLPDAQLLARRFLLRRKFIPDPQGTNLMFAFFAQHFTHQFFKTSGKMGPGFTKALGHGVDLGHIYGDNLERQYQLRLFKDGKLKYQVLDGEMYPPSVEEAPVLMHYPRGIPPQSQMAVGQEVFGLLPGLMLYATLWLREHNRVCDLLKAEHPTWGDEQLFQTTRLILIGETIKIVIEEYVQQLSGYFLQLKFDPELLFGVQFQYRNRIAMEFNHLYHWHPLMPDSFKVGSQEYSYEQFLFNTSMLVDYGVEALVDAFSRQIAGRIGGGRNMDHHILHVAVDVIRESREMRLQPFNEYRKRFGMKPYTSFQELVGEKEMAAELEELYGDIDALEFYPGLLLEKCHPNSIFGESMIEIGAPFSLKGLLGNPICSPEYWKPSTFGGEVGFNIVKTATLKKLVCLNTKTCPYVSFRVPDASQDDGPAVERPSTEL

Turning to `COc1ccc(-c2c(Cl)ncn2-c2ccc(S(C)(=O)=O)cc2)cc1F`, the values for the pIC50 in data set [1] and in data set [2] were 7.05 and 5.24, respectively. In addition, the pEC50 in the data set filed under Rattus norvegicus [3] was 4.62.

On to `CS(=O)(=O)c1ccc(-n2cnc(Cl)c2-c2ccc(OCCCO)c(F)c2)cc1`, for which the pIC50 in data set [1] and in data set [2] was below 4.00 each time.

As for `CS(=O)(=O)c1ccc(-n2cnc(Cl)c2-c2ccc(OCCO)c(F)c2)cc1`, the figures for the pIC50 in data set [1] and in data set [2] were 4.25 and below 4.00, respectively.

With `NS(=O)(=O)c1ccc(-n2cnc(Cl)c2-c2ccc(OCCO)c(F)c2)cc1`, the negative-log IC50 (pIC50) in data set [1] was 4.70; in data set [2], below 4.00.

With `NS(=O)(=O)c1ccc(-n2cnc(Cl)c2-c2ccc(OCCO[N+](=O)[O-])c(F)c2)cc1`, the figures for the remaining at 24 h, 100 µM in data set [4] and in data set [5] were 58.8% and above 98%, respectively. Besides, the negative-log IC50 (pIC50) in data set [2] is below 4.00. Moreover, the values for the pEC50 in the data set listed under Rattus norvegicus [6] and in the data set listed under Rattus norvegicus [3] were 7.29 and 4.92, respectively.

Turning to `CS(=O)(=O)c1ccc(-n2cnc(Cl)c2-c2ccc(OCCO[N+](=O)[O-])c(F)c2)cc1`, the remaining at 24 h, 100 µM in data set [4] is 53.3%; in data set [5], above 98%. Besides, the negative logarithm of the IC50 (pIC50) in data set [2] is below 4.00. For the same molecule, the figures for the pEC50 in the data set filed under Rattus norvegicus [6] and in the data set listed under Rattus norvegicus [3] were 7.68 and 5.19, respectively.

For the molecule `CS(=O)(=O)c1ccc(-n2cnc(Cl)c2-c2ccc(OCCCO[N+](=O)[O-])c(F)c2)cc1`, the remaining at 24 h, 100 µM in data set [4] was 60.6%; in data set [5] it was above 98%. Also, the values for the pIC50 in data set [1] and in data set [2] were 4.85 and below 4.00, respectively. Besides, the figures for the pEC50 in the data set listed under Rattus norvegicus [6] and in the data set filed under Rattus norvegicus [3] were 7.11 and 5.20, respectively.

As to `CS(=O)(=O)c1ccc(-n2cnc(Cl)c2-c2ccc(OCC(CO[N+](=O)[O-])O[N+](=O)[O-])c(F)c2)cc1` (centres undefined), the remaining at 24 h, 100 µM was 43.6% in data set [4] and above 97% in data set [5]. Also, the pIC50 in data set [1] was 4.12; in data set [2], below 4.00. Moreover, the results for the negative-log EC50 (pEC50) in the data set filed under Rattus norvegicus [3] and in the data set listed under Rattus norvegicus [7] were below 4.00 and 7.21, respectively.

Take `NS(=O)(=O)c1ccc(-n2cnc(Cl)c2-c2ccc(OCCCO[N+](=O)[O-])c(F)c2)cc1`: the values for the remaining at 24 h, 100 µM in data set [4] and in data set [5] were 64.1% and above 98%, respectively. Further, the results for the pIC50 in data set [1] and in data set [2] were 4.80 and below 4.00, respectively. Moreover, the negative logarithm of the EC50 (pEC50) in the data set listed under Rattus norvegicus [6] was 7.00; in the data set listed under Rattus norvegicus [3], 4.74.

`NS(=O)(=O)c1ccc(-n2cnc(Cl)c2-c2ccc(OCCCO)c(F)c2)cc1`: the pIC50 in data set [1] and in data set [2] was below 4.00 throughout.

For `COc1ccc(-c2c(Cl)ncn2-c2ccc(S(N)(=O)=O)cc2)cc1F` [CIMICOXIB], the negative-log IC50 (pIC50) in data set [2] was 5.72. For the same molecule, the pEC50 in the data set listed under Rattus norvegicus [3] is 4.60.

As for `O=[N+]([O-])O[C@H]1CO[C@H]2[C@@H]1OC[C@H]2O[N+](=O)[O-]` [ISOSORBIDE DINITRATE], the pEC50 in the data set filed under Rattus norvegicus [6] was 5.33; in the data set listed under Rattus norvegicus [3], below 4.00; in the data set filed under Rattus norvegicus [7], 4.26.
